From ChEMBL document CHEMBL2440058, “Synthesis and structure-activity relationship studies of novel dihydropyridones as androgen receptor modulators” (J Med Chem, 2013)
The source made the active and inactive calls.

Experiments:
[1] = molecular target: T1, Androgen receptor (Homo sapiens) (UniProt P10275); assay: Inhibition of androgen receptor in human LNCAP cells assessed as decrease in PSA mRNA expression at 5 uM by RT-PCR analysis relative to control; format: cell-based
T1 sequence (whole entry): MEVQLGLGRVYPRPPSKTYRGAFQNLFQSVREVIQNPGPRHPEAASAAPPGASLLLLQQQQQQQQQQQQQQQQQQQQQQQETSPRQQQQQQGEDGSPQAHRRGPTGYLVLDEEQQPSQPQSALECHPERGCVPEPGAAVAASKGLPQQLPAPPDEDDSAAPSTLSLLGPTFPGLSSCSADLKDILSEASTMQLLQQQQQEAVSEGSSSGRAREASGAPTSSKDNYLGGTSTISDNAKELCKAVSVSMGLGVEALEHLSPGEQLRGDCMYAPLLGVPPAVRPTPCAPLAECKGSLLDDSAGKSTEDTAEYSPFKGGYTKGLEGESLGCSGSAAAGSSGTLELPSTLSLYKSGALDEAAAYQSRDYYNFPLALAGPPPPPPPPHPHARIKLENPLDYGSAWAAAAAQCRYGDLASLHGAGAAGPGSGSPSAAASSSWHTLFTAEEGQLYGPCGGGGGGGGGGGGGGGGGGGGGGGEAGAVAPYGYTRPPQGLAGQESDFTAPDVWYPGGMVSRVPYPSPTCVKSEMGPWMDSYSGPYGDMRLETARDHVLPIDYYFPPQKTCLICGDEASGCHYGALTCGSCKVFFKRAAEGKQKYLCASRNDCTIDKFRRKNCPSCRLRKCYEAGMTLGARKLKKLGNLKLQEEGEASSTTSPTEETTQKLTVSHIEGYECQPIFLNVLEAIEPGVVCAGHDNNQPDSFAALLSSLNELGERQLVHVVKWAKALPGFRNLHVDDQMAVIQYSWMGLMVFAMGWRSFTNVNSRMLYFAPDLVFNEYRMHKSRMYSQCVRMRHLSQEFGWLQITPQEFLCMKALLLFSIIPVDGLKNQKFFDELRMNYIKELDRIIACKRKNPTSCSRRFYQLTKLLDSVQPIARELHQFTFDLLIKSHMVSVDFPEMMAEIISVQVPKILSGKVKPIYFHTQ
Method in brief: (§1)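 LNCaP cells grown in RPMI 1640 with 10% FBS at 37°C. Transcript levels measured by real-time RT-PCR with rRNA as the reference gene. Relative RNA calculated from threshold cycles by the comparative Ct method.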

[2] = molecular target: T1, Androgen receptor (Homo sapiens); assay: Inhibition of androgen receptor in human LNCAP cells assessed as decrease in TMPRSS2 mRNA expression at 5 uM by RT-PCR analysis relative to control; format: cell-based; method in brief: as §1
Androgen receptor = molecular target: T2, Androgen receptor (Homo sapiens, UniProt P10275); assay: Displacement of Fluormone AL Green from androgen receptor ligand binding domain (unknown origin) after 4 hrs by fluorescence polarization assay
T2 sequence (P10275 whole entry): T1 sequence (whole entry)

LNCaP = assay: Cytotoxicity against human LNCAP cells at 5.56 to 50 uM after 48 hrs by 7-AAD dye-based flow cytometric analysis; format: cell-based
Method in brief: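 LNCaP cells (RPMI 1640, 10% FBS, 37°C) exposed to compound for 48 h in 10% FBS medium; 1% DMSO as vehicle control. Viable cell count measured by flow cytometry using 7-AAD viability stain.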

[3] = molecular target: T1, Androgen receptor (Homo sapiens); settings: LNCaP, at 0.5 to 3 µM

Row | Structure (SMILES) | inhibition [1] | inhibition [2] | IC50 (Androgen receptor) [µM] | Activity (LNCaP) | inhibition [3]
1 | O=C(O[C@H]1C(=O)C=CN(C(=O)/C=C/c2ccccc2)[C@@H]1c1ccccc1)c1ccc(F)cc1C(F)(F)F (racemic) | Active | Active | 30.1 | Non-toxic | inactive
2 | CC(C)(C)[Si](C)(C)O[C@H]1C(=O)C=CN(C(=O)C2CC2)[C@@H]1c1ccc2c(c1)OCO2 (racemic) | 90% | 90% |  |  | 
3 | CC(C)(C)[Si](C)(C)O[C@H]1C(=O)C=CN(C(=O)Cc2ccccc2)[C@@H]1c1ccc2c(c1)OCO2 (racemic) | 90% | 90% |  |  | 
4 | CC(C)(C)[Si](C)(C)O[C@H]1C(=O)C=CN(C(=O)Oc2ccccc2)[C@@H]1c1ccc2c(c1)OCO2 (racemic) | 90% | 90% |  |  | 
5 | CC(C)(C)[Si](C)(C)O[C@H]1C(=O)C=CN(C(=O)Oc2ccccc2)[C@@H]1c1ccccc1 (racemic) | 90% | 90% |  |  | 
6 | CC(C)(C)[Si](C)(C)O[C@H]1C(=O)C=CN(C(=O)c2ccc(C(F)(F)F)nc2)[C@@H]1c1ccc2c(c1)OCO2 (racemic) | 90% | 90% |  |  | 
7 | CC(C)(C)[Si](C)(C)O[C@H]1C(=O)C=CN[C@@H]1c1ccc2c(c1)OCO2 (racemic) | 90% | 90% |  |  | 
8 | CC(C)=C[C@@H]1[C@@H](OC(=O)c2ccc(F)cc2C(F)(F)F)C(=O)C=CN1C(=O)Oc1ccccc1 (racemic) | Active | Active |  |  | 
9 | CC(C)[C@@H]1[C@@H](OC(=O)c2ccc(F)cc2C(F)(F)F)C(=O)C=CN1C(=O)Oc1ccccc1 (racemic) | Active | Active |  |  | 
10 | COc1ccc(C(=O)O[C@H]2C(=O)C=CN(C(=O)/C=C/c3ccccc3)[C@@H]2c2ccccc2)cc1 (racemic) | Active | Active |  |  | 
11 | C[C@@H]1[C@@H](OC(=O)c2ccc(F)cc2C(F)(F)F)C(=O)C=CN1C(=O)Oc1ccccc1 (racemic) | Active | Active |  |  | 
12 | Cc1csc([C@@H]2[C@@H](O)C(=O)C=CN2C(=O)Oc2ccccc2)c1 (racemic) | 90% | 90% |  |  | 
13 | Cc1csc([C@@H]2[C@@H](OC(=O)N(C)c3ccccc3)C(=O)C=CN2C(=O)C2CC2)c1 (racemic) | 90% | 90% |  |  | 
14 | Cc1csc([C@@H]2[C@@H](OC(=O)N(C)c3ccccc3)C(=O)C=CN2C(=O)Oc2ccccc2)c1 (racemic) | 90% | 90% |  |  | 
15 | Cc1csc([C@@H]2[C@@H](OC(=O)N(C)c3ccccc3)C(=O)C=CN2C(=O)c2ccc(C(F)(F)F)nc2)c1 (racemic) | 90% | 90% |  |  | 
16 | Cc1csc([C@@H]2[C@@H](OC(=O)c3ccc(F)cc3C(F)(F)F)C(=O)C=CN2C(=O)Oc2ccccc2)c1 (racemic) | Active | Active |  |  | 
17 | Cc1csc([C@H]2NC=CC(=O)[C@@H]2OC(=O)N(C)c2ccccc2)c1 (racemic) | 90% | 90% |  |  | 
18 | N#Cc1ccc(C(=O)O[C@H]2C(=O)C=CN(C(=O)/C=C/c3ccccc3)[C@@H]2c2ccccc2)cc1 (racemic) | Active | Active |  |  | 
19 | N#Cc1cccc(C(=O)O[C@H]2C(=O)C=CN(C(=O)/C=C/c3ccccc3)[C@@H]2c2ccccc2)c1 (racemic) | Active | Active |  |  | 

Row | Structure (SMILES) | inhibition [1] | inhibition [2] | IC50 (Androgen receptor) [µM] | Activity (LNCaP) | inhibition [3]
20 | O=C(/C=C/c1cccc(C(F)(F)F)c1)O[C@H]1C(=O)C=CN(C(=O)/C=C/c2ccccc2)[C@@H]1c1ccccc1 (racemic) | Active | Active |  |  | 
21 | O=C(Cc1ccccc1)O[C@H]1C(=O)C=CN(C(=O)/C=C/c2ccccc2)[C@@H]1c1ccccc1 (racemic) | Active | Active |  |  | 
22 | O=C(O[C@H]1C(=O)C=CN(C(=O)/C=C/c2ccccc2)[C@@H]1c1ccccc1)C1CC1 (racemic) | Active | Active |  |  | 
23 | O=C(O[C@H]1C(=O)C=CN(C(=O)/C=C/c2ccccc2)[C@@H]1c1ccccc1)c1ccc(Cl)cc1 (racemic) | Active | Active |  |  | 
24 | O=C(O[C@H]1C(=O)C=CN(C(=O)/C=C/c2ccccc2)[C@@H]1c1ccccc1)c1ccccc1C(F)(F)F (racemic) | Active | Active |  |  | 
25 | O=C(O[C@H]1C(=O)C=CN(C(=O)Oc2ccccc2)[C@@H]1c1cc(F)cc(F)c1)c1ccc(F)cc1C(F)(F)F (racemic) | Active | Active |  |  | 
26 | O=C(O[C@H]1C(=O)C=CN(C(=O)Oc2ccccc2)[C@@H]1c1ccc2c(c1)OCO2)c1ccc(F)cc1C(F)(F)F (racemic) | Active | Active |  |  | 
27 | O=C(O[C@H]1C(=O)C=CN(C(=O)Oc2ccccc2)[C@@H]1c1cccc(-c2ccccc2)c1)c1ccc(F)cc1C(F)(F)F (racemic) | Active | Active |  |  | 
28 | O=C(O[C@H]1C(=O)C=CN(C(=O)Oc2ccccc2)[C@@H]1c1ccccc1)c1ccc(F)cc1C(F)(F)F (racemic) | Active | Active |  |  | 
29 | O=C(O[C@H]1C(=O)C=CN(C(=O)c2ccccc2)[C@@H]1c1ccccc1)c1ccc(F)cc1C(F)(F)F (racemic) | 90% | 90% |  |  | 
30 | O=C1C=CN(C(=O)/C=C/c2ccccc2)[C@H](c2ccccc2)[C@H]1O (racemic) | Active | Active |  |  | 
31 | O=C1C=CN(C(=O)Oc2ccccc2)[C@H](c2ccc(-c3ccccc3)cc2)C1 (racemic) | 90% | 90% |  |  | 
32 | O=C1C=CN(C(=O)Oc2ccccc2)[C@H](c2ccc3c(c2)OCO3)[C@H]1O (racemic) | 90% | 90% |  |  | 
33 | O=C1C=CN(C(=O)Oc2ccccc2)[C@H](c2cccc(-c3ccccc3)c2)[C@H]1O (racemic) | 90% | 90% |  |  | 
34 | O=C1C=CN(C(=O)Oc2ccccc2)[C@H](c2ccccc2)C1 (racemic) | 90% | 90% |  |  | 
35 | O=C1C=CN(C(=O)Oc2ccccc2)[C@H](c2ccccc2)[C@H]1O (racemic) | 90% | 90% |  |  | 
36 | O=C1C=CN(C(=O)c2ccccc2)[C@H](c2ccccc2)[C@H]1O (racemic) | 90% | 90% |  |  | 
37 | O=C1C=CN[C@H](c2ccccc2)[C@H]1O (racemic) | 90% | 90% |  |  | 
